Published values pooled from the literature.
Compare with care: the assays were run in different laboratories.
Cell line: SW-620
Effect on: cell growth or viability

COc1ccc(C(=O)/C=C/c2ccccc2Br)cc1S(N)(=O)=O  GI50 (SRB; 48 h): 1800 nM
O=C(/C=C/c1ccc2c(=O)n(CCCl)cnc2c1)NO  IC50 (SRB; 48 h): 5640 nM
COc1cc(Nc2nccc(-c3cnn4nc(OC)ccc34)n2)cc(C(F)(F)F)c1  IC50 (ATP luminescence): 160 nM
COc1ccc(C(=O)/C=C/c2cccc(Br)c2)cc1S(N)(=O)=O  inhibition (SRB; 10 µM): 120%
O=C(/C=C/c1ccc2c(=O)n(Cc3ccccc3)cnc2c1)NO  IC50 (SRB; 48 h): 1130 nM
COc1ccc(C(=O)/C=C/c2cccnc2)cc1S(N)(=O)=O  inhibition (SRB; 10 µM): 87%
O=C(/C=C/c1ccc2c(=O)n(CCO)cnc2c1)NO  IC50 (SRB; 48 h): 3680 nM
S=C([S][Au-][P+](CCCCCC[P+]([Au-][S]C(=S)n1cccn1)(c1ccccc1)c1ccccc1)(c1ccccc1)c1ccccc1)n1cccn1  GI50: 4490 nM
CC(C)n1c(/C=C/C(O)CC(O)CC(=O)O)c(-c2ccc(F)cc2)c2ccccc21 (stereo not shown)  IC50 (SRB; 72 h): 0.49 µg/mL
Cc1ccc(Cn2cnc3ccc(/C=C/C(=O)NO)cc3c2=O)cc1  IC50 (SRB; 48 h): 1430 nM
O=C(O)C[C@H](O)C[C@H](O)/C=C/c1c(C2CC2)nc2ccccc2c1-c1ccc(F)cc1  IC50 (SRB; 72 h): 0.54 µg/mL
COc1cccc2c1C(=O)c1c(O)c3c(c(O)c1C2=O)C[C@@](O)(C(=O)CO)C[C@@H]3O[C@H]1C[C@H](N)[C@H](O)[C@H](C)O1  IC50 (MTT; 48 h): 2.57 µg/mL
COc1ccc(C(=O)/C=C/c2ccc3c(c2)OCCO3)cc1S(N)(=O)=O  inhibition (SRB; 10 µM): 68%
CC(=O)Nc1cccc(-n2c(=O)n(C3CC3)c(=O)c3c(Nc4ccc(I)cc4F)n(C)c(=O)c(C)c32)c1  viability (resazurin; 50 nM; 72 h): 25.7%
CCn1cnc2cc(/C=C/C(=O)NO)ccc2c1=O  IC50 (SRB; 48 h): 2970 nM
COc1ccc(C(=O)/C=C/c2cccc(Cl)c2Cl)cc1S(N)(=O)=O  inhibition (SRB; 10 µM): 147%
